A number with no mark means an inactive call.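 The calls were made as follows: active = compounds lowering the uptake signal whose fitted half-maximal concentration is at most twice their top valid dose; inconclusive = flat curve between 30% and 70% signal loss, or poor fit; inactive = opposite direction, flat near zero, or potency beyond limit.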

Consider eight molecules from PubChem BioAssay AID624007 (Broad Institute, 2012).

A short description of this test: DiI-HDL uptake inhibition in parental ldlA7 cells, dose response, counter-screen for SR-BI HDL uptake inhibitor project, cell-based, CHO ldlA7, fluorescence, dry powder, set 2 (AID 624007). Conditions: 3 h. Put shortly: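 assay system = ldlA7 CHO cells without LDL receptor, no mSR-BI overexpression | timing = 3 h exposure at 37 °C | signal = bottom-read fluorescence after PBS washes, excitation 550 nm, emission 595 nm | reagent = DiI-labelled HDL, 10 µg/mL final | doses = pin-transferred compounds | medium = HEPES-buffered (pH 7.4) F12 plus 0.5% fatty acid-free BSA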
In general terms: A counterscreen serves to expose hits that act by an unwanted route or on another target.

For `CC(C)NC(=O)Nc1ccc2c(c1)C(=O)N([C@H](C)CO)C[C@@H](C)[C@H](CN(C)S(=O)(=O)c1ccc(Cl)cc1)O2`, the DiI-HDL uptake signal change vs neutral control (%), lower = more inhibition is, setting by setting: (at 0.001 nM) -2.43%; (at 0.1 nM) 5.95%.

Consider `CC(C)NC(=O)Nc1ccc2c(c1)C(=O)N([C@@H](C)CO)C[C@H](C)[C@@H](CN(C)S(=O)(=O)c1ccc(Cl)cc1)O2`, for which the DiI-HDL uptake signal change vs neutral control (%), lower = more inhibition (at 0.002 nM) is 5.3%.

Take `CC(C)NC(=O)Nc1ccc2c(c1)CC(=O)N([C@H](C)CO)C[C@@H](C)[C@H](CN(C)S(=O)(=O)c1ccc(Cl)cc1)O2`: the DiI-HDL uptake signal change vs neutral control (%), lower = more inhibition (at 0.1 nM) is 4.77%.

For the molecule `CC(C)NC(=O)Nc1ccc2c(c1)C(=O)N([C@H](C)CO)C[C@@H](C)[C@@H](CN(C)S(=O)(=O)c1ccc(Cl)cc1)O2`, the DiI-HDL uptake signal change vs neutral control (%), lower = more inhibition (at 0.6 nM) was 5.71%.

With `CC(C)NC(=O)Nc1ccc2c(c1)C(=O)N([C@@H](C)CO)C[C@@H](C)[C@@H](CN(C)S(=O)(=O)c1ccc(Cl)cc1)O2`, the DiI-HDL uptake signal change vs neutral control (%), lower = more inhibition (at 1.6 nM) is 4.53%.

For `CC(C)NC(=O)Nc1ccc2c(c1)C(=O)N([C@H](C)CO)C[C@H](C)[C@H](CN(C)S(=O)(=O)c1ccc(Cl)cc1)O2`, where the note is “at 15 nM”, the DiI-HDL uptake signal change vs neutral control (%), lower = more inhibition was 8.44%.

As for `CC(C)NC(=O)Nc1ccc2c(c1)C(=O)N([C@@H](C)CO)C[C@H](C)[C@H](CN(C)S(=O)(=O)c1ccc(Cl)cc1)O2`, the DiI-HDL uptake signal change vs neutral control (%), lower = more inhibition (at 46 nM) was 8.74%.

For the molecule `CC(C)NC(=O)Nc1cccc2c1O[C@@H](CN(C)S(=O)(=O)c1ccc(Cl)cc1)[C@H](C)CN([C@H](C)CO)C2=O`, the DiI-HDL uptake signal change vs neutral control (%), lower = more inhibition (at 420 nM) is 9.23%.
